Measured values of several laboratories.
Lines come from different studies, so protocols differ.
Target: Fibroblast growth factor receptor 2 (FGFR2, Homo sapiens, UniProt P21802)

CCCOc1ccc([C@@H]2[C@@H](C(=O)O)[C@H](c3ccc4c(c3)OCO4)CN2CC(=O)Nc2c(CC)cccc2CC)cc1
remaining binding (cell-free assay, competition with immobilised ligand; 1 µM): 100%

O=C(c1ccc(Nc2ncc(Cl)c(-c3cc4ccccc4s3)n2)cc1)N1CCC(N2CCCC2)CC1
remaining binding (binding, competition with immobilised ligand; 1 µM): 33%

Cc1cc(-n2nc(Cc3cc(F)cc(C(F)(F)F)c3)nc2C)ccc1C(N)=O
remaining binding (cell-free assay, competition with immobilised ligand; 1 µM): 100%

O=C(c1ccc(Nc2nccc(-c3cc4ccccc4s3)n2)cc1)N1CCC(N2CCCC2)CC1
remaining binding (binding, competition with immobilised ligand; 1 µM): 77%

CC1CCCN1c1nccc(-c2cnn3ncccc23)n1 (stereo not shown)
remaining binding (binding; 1 µM): 100%

C[C@@H]1CN(c2ccc3ncc(-c4ccc5[nH]nc(C6CC6)c5c4)n3n2)C[C@H](C)O1
remaining binding (binding, competition with immobilised ligand; 0.5 µM): 100%

Cc1cnn2ncc(-c3ccnc(N(C)C)n3)c2c1
remaining binding (binding; 1 µM): 98%

C[C@@H](c1ccc(-n2cnc3c(N)ncnc32)cc1)N1CCc2nn(C)c(Cc3ccccc3)c2C1=O
remaining binding (binding, competition with immobilised ligand; 0.1 µM): 72%

CC(C)(C)c1ccc(-c2nc(CBr)nn2-c2cccc(O)c2)cc1
remaining binding (cell-free assay, competition with immobilised ligand; 10 µM): 95%

CCOCCn1cc(C(=O)Nc2ccc(-n3nc(-c4cccnc4)cc3C(F)(F)F)cn2)ccc1=O
remaining binding (cell-free assay, competition with immobilised ligand; 1 µM): 49%

CN(C)c1nccc(-c2cnn3ncccc23)n1
remaining binding (binding; 1 µM): 100%

COc1ncc2cc3ccccc3nc2c1C#N
remaining binding (cell-free assay, competition with immobilised ligand; 5 µM): 93%

C[C@H]1CCN(c2nccc(-c3cnn4ncccc34)n2)C1
remaining binding (binding; 1 µM): 100%

Cc1nccc(COC(=O)N2C[C@@H]3[C@@H](CNC(=O)c4ccc5[nH]nnc5c4)[C@@H]3C2)n1
remaining binding (cell-free assay, competition with immobilised ligand; 1 µM): 78%

Cc1cnc(Nc2ccc(C(=O)N3CCC(N4CCCC4)CC3)cc2)nc1-c1cc2ccccc2s1
remaining binding (binding, competition with immobilised ligand; 1 µM): 14%

O=C(NCC1CCOCC1)c1n[nH]cc1NC(=O)c1c(F)cccc1F
remaining binding (binding, competition with immobilised ligand; 1 µM): 100%

CN1CCN(c2cnc3c(C4CCN(C(=O)c5ccc(OC(F)(F)F)cc5N)CC4)ncnc3c2)CC1
remaining binding (cell-free assay, competition with immobilised ligand; 1 µM): 100%

CN(c1nccc(-c2cnn3ncccc23)n1)C1CC1
remaining binding (binding; 1 µM): 100%

Nc1ncc2c(n1)-c1c([nH]c3ccc(C#CC4CC4)cc13)CCCC2
remaining binding (binding, competition with immobilised ligand; 1 µM): 99%

Cn1nc(C(=O)NCc2ccc(C(=O)O)cc2)cc1-c1ccc2[nH]ccc2c1
remaining binding (cell-free assay, competition with immobilised ligand; 0.1 µM): 87%

COc1ccnn2ncc(-c3ccnc(N(C)C)n3)c12
remaining binding (binding; 1 µM): 100%

C[C@H](NC(=O)c1cnc2n1[C@](C)(Cc1ccc(C#N)cc1)C(=O)N2c1cc(Cl)c(F)c(Cl)c1)C(=O)NC1(c2ccccn2)CC1
remaining binding (cell-free assay, competition with immobilised ligand; 1 µM): 100%

CNC(=O)[C@@H]1CC[C@@H](n2c(-c3ccc4cnccc4c3)nc3ccc(C(=O)NCc4cccc(C(N)=O)c4)cc32)C1
remaining binding (binding, competition with immobilised ligand; 1 µM): 96%

N[C@@H]1CCN(c2nccc(-c3cnn4ncccc34)n2)C1
remaining binding (binding; 1 µM): 99%

CC(=O)c1c(NS(C)(=O)=O)c2cc(-c3ccc(Cl)cc3)c(-c3ccc(Cl)cc3Cl)nc2n(C)c1=O
remaining binding (cell-free assay, competition with immobilised ligand; 1 µM): 92%
